Test results: ChEMBL document CHEMBL2176962, “Repositioning HIV-1 integrase inhibitors for cancer therapeutics: 1,6-naphthyridine-7-carboxamide as a promising scaffold with drug-like properties” (J Med Chem, 2012)
pIC50: −log10 of the molar value. One block for each compound: values may come before it. Active and inactive are the calls of the source. The rule behind the calls is not given here.

Columns and labels:
HCT-116 [1] = experiment: Cytotoxicity against p53 deficient human HCT116 cells incubated for 72 hrs by MTT assay; assay type: functional, cell-based; conditions: HCT-116, 72 h
Procedure, shortened: (§1)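 Cells were kept in DMEM (MDA-MB-435, MCF7, LNCaP) or RPMI (HT29, HCT116) with 10% heat-inactivated FBS and 2 mM L-glutamine, subconfluent and in exponential growth. They were seeded, allowed to adhere overnight, then exposed continuously to compound (10 mM DMSO stock) for 72 h. MTT was added to 0.3 mg/mL final for 3–4 h at 37 °C, formazan was dissolved in DMSO, and absorbance was read at 570 nm. Runs were in triplicate; IC50 came from log concentration versus percent cell kill.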

[2] = target: Receptor tyrosine-protein kinase erbB-2 (Homo sapiens) (UniProt P04626); experiment: Inhibition of ErbB2 at 10 uM incubated for 60 mins using poly(Glu,Tyr)4:1 substrate and 10 uM ATP by ELISA
Sequence of Receptor tyrosine-protein kinase erbB-2 (Homo sapiens) (P04626 whole entry): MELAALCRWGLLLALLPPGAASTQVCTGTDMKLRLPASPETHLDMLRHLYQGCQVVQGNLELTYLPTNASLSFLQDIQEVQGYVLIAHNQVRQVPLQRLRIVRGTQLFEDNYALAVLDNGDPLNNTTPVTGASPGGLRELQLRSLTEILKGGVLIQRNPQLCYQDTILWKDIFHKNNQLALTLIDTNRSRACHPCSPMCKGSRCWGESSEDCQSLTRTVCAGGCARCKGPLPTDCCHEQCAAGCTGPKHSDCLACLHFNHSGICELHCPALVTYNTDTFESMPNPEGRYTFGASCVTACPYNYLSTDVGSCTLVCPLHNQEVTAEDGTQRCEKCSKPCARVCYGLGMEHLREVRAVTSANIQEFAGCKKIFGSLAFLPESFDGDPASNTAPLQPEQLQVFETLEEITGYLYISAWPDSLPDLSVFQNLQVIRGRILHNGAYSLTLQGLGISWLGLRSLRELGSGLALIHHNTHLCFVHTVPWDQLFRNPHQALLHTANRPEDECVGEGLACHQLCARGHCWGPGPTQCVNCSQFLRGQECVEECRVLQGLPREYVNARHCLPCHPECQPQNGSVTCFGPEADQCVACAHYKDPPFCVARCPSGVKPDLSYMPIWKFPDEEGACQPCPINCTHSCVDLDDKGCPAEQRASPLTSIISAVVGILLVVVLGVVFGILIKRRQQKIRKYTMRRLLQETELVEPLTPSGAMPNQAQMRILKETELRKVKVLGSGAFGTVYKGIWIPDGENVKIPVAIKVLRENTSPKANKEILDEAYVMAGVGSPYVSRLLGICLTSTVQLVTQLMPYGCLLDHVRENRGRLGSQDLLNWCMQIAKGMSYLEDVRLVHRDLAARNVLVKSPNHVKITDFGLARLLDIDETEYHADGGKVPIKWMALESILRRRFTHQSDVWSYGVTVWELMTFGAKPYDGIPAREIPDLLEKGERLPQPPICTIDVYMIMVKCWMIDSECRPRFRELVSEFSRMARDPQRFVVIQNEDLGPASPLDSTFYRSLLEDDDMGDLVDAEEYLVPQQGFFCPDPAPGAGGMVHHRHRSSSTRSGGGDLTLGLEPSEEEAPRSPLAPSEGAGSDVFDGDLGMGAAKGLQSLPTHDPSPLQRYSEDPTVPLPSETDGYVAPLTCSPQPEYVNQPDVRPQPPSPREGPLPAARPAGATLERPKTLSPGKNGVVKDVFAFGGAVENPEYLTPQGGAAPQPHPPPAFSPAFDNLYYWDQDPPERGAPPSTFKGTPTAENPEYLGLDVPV
Procedure, shortened: (§2)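 ELISA with Poly(Glu,Tyr)4:1 (20 μg/mL) precoated as substrate and 10 μM ATP, in 50 mM HEPES pH 7.4, 20 mM MgCl2, 0.1 mM MnCl2, 0.2 mM Na3VO4, 1 mM DTT. Compound was tested at 10 μM, in duplicate. Kinase reaction ran 60 min at 37 °C. Phosphotyrosine was detected with PY99 and HRP anti-mouse IgG, developed with o-phenylenediamine/H2O2, stopped with H2SO4 and read at 492 nm. Inhibition = [1 − A492 treated/A492 control] × 100%. References: lapatinib (ErbB2) and PP2 (Src), each at 10 μM.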

LNCaP = experiment: Cytotoxicity against human LNCAP cells incubated for 72 hrs by MTT assay; assay type: functional, cell-based; procedure, shortened: as §1
MCF7 = experiment: Cytotoxicity against human MCF7 cells incubated for 72 hrs by MTT assay; assay type: functional, cell-based; conditions: MCF7, 72 h; procedure, shortened: as §1
[3] = target: Proto-oncogene tyrosine-protein kinase Src (Homo sapiens) (UniProt P12931); experiment: Inhibition of SRC at 10 uM incubated for 60 mins using poly(Glu,Tyr)4:1 substrate and 10 uM ATP by ELISA; procedure, shortened: as §2
Sequence of Proto-oncogene tyrosine-protein kinase Src (Homo sapiens) (P12931 2-536 limits assumed): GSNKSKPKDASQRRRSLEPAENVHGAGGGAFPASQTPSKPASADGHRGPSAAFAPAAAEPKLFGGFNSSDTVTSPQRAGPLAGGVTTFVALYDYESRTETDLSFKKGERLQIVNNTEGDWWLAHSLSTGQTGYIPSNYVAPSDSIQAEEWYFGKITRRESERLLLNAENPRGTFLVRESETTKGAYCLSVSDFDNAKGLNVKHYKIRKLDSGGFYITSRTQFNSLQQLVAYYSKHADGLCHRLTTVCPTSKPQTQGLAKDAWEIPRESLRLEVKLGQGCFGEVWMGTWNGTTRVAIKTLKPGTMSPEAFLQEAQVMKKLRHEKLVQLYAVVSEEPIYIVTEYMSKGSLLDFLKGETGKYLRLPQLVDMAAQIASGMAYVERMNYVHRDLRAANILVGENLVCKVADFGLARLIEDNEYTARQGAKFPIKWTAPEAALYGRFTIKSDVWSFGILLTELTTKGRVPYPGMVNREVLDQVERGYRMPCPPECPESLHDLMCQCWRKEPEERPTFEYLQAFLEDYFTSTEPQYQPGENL

MDA-MB-435 [4] = experiment: Inhibition of colony formation in human MDA-MB-435 cells treated continuously for 7 days by crystal violet staining based colony formation assay; assay type: functional, cell-based
Procedure, shortened: (§3)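 MDA-MB-435 cells (500 per well) were adhered overnight and treated with compound at 10 μM, or across a dose range. The methods describe a 24 h treatment, then PBS washing and 7–10 days regrowth; the figure legend describes continuous 7-day treatment. Colonies were fixed and stained with 2% crystal violet containing 1% glutaraldehyde, then imaged.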

MDA-MB-435 [5] = experiment: Induction of cell cycle arrest in human in human MDA-MB-435 cells assessed as accumulation at G0/G1 phase at 2 times cytotoxic IC50 level after 12 to 48 hrs by propidium iodide staining based flow cytometry; assay type: functional
MDA-MB-435 [6] = experiment: Inhibition of colony formation in human MDA-MB-435 cells at 10 uM treated continuously for 7 days by crystal violet staining based colony formation assay; assay type: functional, cell-based; procedure, shortened: as §3
HCT-116 [7] = experiment: Cytotoxicity against p53 expressing human HCT116 cells incubated for 72 hrs by MTT assay; assay type: functional, cell-based; conditions: HCT-116, 72 h; procedure, shortened: as §1
HT-29 = experiment: Cytotoxicity against human HT-29 cells incubated for 72 hrs by MTT assay; assay type: functional, cell-based; conditions: HT-29, 72 h; procedure, shortened: as §1
SK-BR-3 = experiment: Cytotoxicity against human SKBR3 cells incubated for 72 hrs by MTT assay; assay type: functional, cell-based; conditions: SK-BR-3, 72 h
MDA-MB-435 [8] = experiment: Cytotoxicity against human MDA-MB-435 cells incubated for 72 hrs by MTT assay; assay type: functional, cell-based; conditions: MDA-MB-435, 72 h; procedure, shortened: as §1
MDA-MB-435 [9] = experiment: Induction of cell cycle arrest in human in human MDA-MB-435 cells assessed as accumulation at G0/G1 phase at 2 times cytotoxic IC50 level after 12 hrs by propidium iodide staining based flow cytometry; assay type: functional
[10] = target: T1, Human immunodeficiency virus type 1 integrase (Human immunodeficiency virus 1, UniProt Q7ZJM1); experiment: Inhibition of HIV1 integrase strand transfer activity using [32P]-labeled linear oligonucleotide substrate
T1 sequence (Q7ZJM1 whole entry): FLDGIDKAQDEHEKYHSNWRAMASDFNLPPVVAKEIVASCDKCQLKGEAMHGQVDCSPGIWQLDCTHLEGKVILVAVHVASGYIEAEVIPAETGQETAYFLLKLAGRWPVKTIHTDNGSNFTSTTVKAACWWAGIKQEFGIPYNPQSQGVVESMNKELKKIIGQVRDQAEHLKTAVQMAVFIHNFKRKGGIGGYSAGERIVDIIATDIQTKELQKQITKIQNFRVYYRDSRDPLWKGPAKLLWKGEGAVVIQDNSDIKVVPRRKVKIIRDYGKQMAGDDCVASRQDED

[11] = target: T1, Human immunodeficiency virus type 1 integrase; experiment: Inhibition of HIV1 integrase 3'-processing activity using [32P]-labeled linear oligonucleotide substrate
MDA-MB-435 [12] = experiment: Induction of cell cycle arrest in human in human MDA-MB-435 cells assessed as accumulation at G0/G1 phase at 2 times cytotoxic IC50 level after 48 hrs by propidium iodide staining based flow cytometry (reference value: 36%); assay type: functional

- inhibition [2]: 7%
- inhibition [3]: 13%
Structure (SMILES): N[C@H]1CC[C@H](Nc2c(C(=O)NCc3ccc(F)cc3)nc(Br)c3cccnc23)CC1
- pIC50 (HCT-116 [1]): 5.40
- pIC50 (LNCaP): 5.30
- pIC50 (MCF7): 5.70
- inhibition (MDA-MB-435 [4]): Dose-dependent effect
- Activity (MDA-MB-435 [5]): Active
- inhibition (MDA-MB-435 [6]): Active
- pIC50 (HCT-116 [7]): 5.15
- pIC50 (HT-29): > 6.00
- pIC50 (SK-BR-3): 5.70
- pIC50 (MDA-MB-435 [8]): 5.22

- pIC50 [10]: < 4.00
- pIC50 [11]: < 4.00
Structure (SMILES): NCCCNc1c(C(=O)NCc2ccc(F)cc2)nc(Br)c2cccnc12
- pIC50 (HCT-116 [1]): 4.74
- Activity (MDA-MB-435 [9]): Active
- pIC50 (MCF7): 5.22
- inhibition (MDA-MB-435 [6]): Active
- pIC50 (HCT-116 [7]): < 4.70
- Activity (MDA-MB-435 [12]): 61%
- pIC50 (MDA-MB-435 [8]): 5.30
